Measurements reported in article PMC10685179 (RSC Advances, 2023).
In brackets after ≈: the same amount, converted by molar mass. Residues, ends and D or L forms follow the SMILES beside them. *: point of attachment. βNA = c1ccc2cc(N*)ccc2c1

Experiments:
E. faecalis KA247 [1] = assay: Agar well-diffusion, inhibition zone; format: cell-based, Enterococcus faecalis
Procedure, shortened: (§1)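 Clinical MDR isolates from complicated UTI patients. Suspensions were made in Tryptic Soya and Sabouraud broths from subcultures on Tryptic Soya and Sabouraud agar plates. Agar well diffusion followed CLSI guidelines, with test compounds applied at 10 μM in DMSO. Fosfomycin and fluconazole were positive controls and DMSO the negative control. Zone diameters were read in mm, in triplicate.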

S. aureus KA112 [2] = assay: Agar well-diffusion, inhibition zone; format: cell-based, Staphylococcus aureus
Procedure, shortened: as §1

E. coli KA780 [3] = assay: Agar well-diffusion, inhibition zone; format: cell-based, Escherichia coli
Procedure, shortened: as §1

P. mirabilis KA320 [4] = assay: Agar well-diffusion, inhibition zone; format: cell-based, Proteus mirabilis
Procedure, shortened: as §1

C. albicans KA205 [5] = assay: Agar well-diffusion, inhibition zone; format: cell-based, Candida albicans; conditions: for zone of inhibition at 10 µM: Candida albicans, KA205, read-out: Average diameter of inhibition zone (ZI)
Procedure, shortened: as §1

C. tropicalis KA205 [6] = assay: Agar well-diffusion, inhibition zone; format: cell-based, Candida tropicalis; conditions: for zone of inhibition at 10 µM: Candida tropicalis, KA205, read-out: Average diameter of inhibition zone (ZI)
Procedure, shortened: as §1

E. faecalis KA247 [7] = assay: Broth microdilution MIC and MBC; format: cell-based; conditions: Enterococcus faecalis, KA247, 24 h
S. aureus KA112 [8] = assay: Broth microdilution MIC and MBC; format: cell-based; conditions: Staphylococcus aureus; for MIC: KA112, 24 h; for MBC: KA112, read-out: MBC/MIC
E. coli KA780 [9] = assay: Broth microdilution MIC and MBC; format: cell-based; conditions: Escherichia coli; for MIC: KA780, 24 h; for MBC: KA780, read-out: MBC/MIC
P. mirabilis KA320 [10] = assay: Broth microdilution MIC and MBC; format: cell-based; conditions: Proteus mirabilis; for MIC: KA320, 24 h; for MBC: KA320, read-out: MBC/MIC
C. albicans KA205 [11] = assay: Broth microdilution MIC and MFC; format: cell-based; conditions: Candida albicans; for MIC: KA205, 24 h; for MFC: KA205, read-out: MFC/MIC
C. tropicalis KA205 [12] = assay: Broth microdilution MIC and MFC; format: cell-based; conditions: Candida tropicalis; for MIC: KA205, 24 h; for MFC: KA205, read-out: MFC/MIC
E. faecalis KA247 [13] = assay: Checkerboard microdilution synergy with fosfomycin; format: cell-based, Enterococcus faecalis
S. aureus KA112 [14] = assay: Checkerboard microdilution synergy with fosfomycin; format: cell-based, Staphylococcus aureus
E. coli KA780 [15] = assay: Checkerboard microdilution synergy with fosfomycin; format: cell-based, Escherichia coli
P. mirabilis KA320 [16] = assay: Checkerboard microdilution synergy with fosfomycin; format: cell-based, Proteus mirabilis
C. albicans KA205 [17] = assay: Checkerboard microdilution synergy with fluconazole; format: cell-based, Candida albicans
C. tropicalis KA205 [18] = assay: as above; format: cell-based, Candida tropicalis
MDR microbial isolates = assay: Time-kill kinetics, whole panel; format: cell-based; conditions: all pathogenic isolates
Procedure, shortened: (§2)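 Untreated organisms served as controls. Bacteria were sampled at 0, 2, 4, 6, 8, 12, 18 and 24 h, and fungi at 0, 2, 4, 6, 8, 18, 24 and 48 h. Counts were made by plate count and plotted as log10 CFU mL−1 versus time.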

bacterial isolates [19] = assay: Time-kill kinetics, bacterial isolates; format: cell-based; conditions: at MIC
Procedure, shortened: as §2

fungal isolates [20] = assay: Time-kill kinetics, fungal isolates; format: cell-based; conditions: at MIC
Procedure, shortened: as §2

[21] = test system: fosfomycin-resistant (FO-R) E. coli KA780; assay: SEM of outer membrane integrity; format: cell-based; conditions: at MIC, compared with DMSO
[22] = test system: BNL: mouse normal liver cells; assay: SRB cytotoxicity assay on normal cells; format: cell-based
Procedure, shortened: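 Mouse normal liver BNL cells were grown in DMEM with 10% heat-inactivated FBS, penicillin and streptomycin, at 37 °C in 5% CO2. […] SRB assay: 10% TCA fixation at 4 °C for 1 h, 0.4% SRB for 10 min at room temperature, 1% acetic acid washes, 10 mM Tris solubilisation, absorbance at 540 nm. Mean of three, with SD.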

E. coli MurA enzyme = E. coli MurA enzyme (Escherichia coli, UniProt P0A749); assay: MurA enzyme inhibition assay; format: biochemical
Sequence of E. coli MurA enzyme (P0A749 whole entry): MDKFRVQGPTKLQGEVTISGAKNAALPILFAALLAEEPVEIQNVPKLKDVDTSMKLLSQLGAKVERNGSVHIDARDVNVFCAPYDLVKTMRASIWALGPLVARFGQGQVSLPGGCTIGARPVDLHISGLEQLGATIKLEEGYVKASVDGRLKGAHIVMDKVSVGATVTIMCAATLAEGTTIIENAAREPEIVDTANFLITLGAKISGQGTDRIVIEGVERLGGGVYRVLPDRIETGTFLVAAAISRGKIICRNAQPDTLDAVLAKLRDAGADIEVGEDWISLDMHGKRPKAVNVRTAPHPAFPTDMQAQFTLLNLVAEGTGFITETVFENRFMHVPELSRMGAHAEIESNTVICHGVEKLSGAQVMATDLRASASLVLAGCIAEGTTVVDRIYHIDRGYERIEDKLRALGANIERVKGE

[23] = Physical and chemical stability after gamma irradiation; format: physicochemical; conditions: gamma radiation 3.0 kGy to 20.0 kGy
Procedure, shortened: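 Compound powders in sterile tubes were irradiated by a 60Co source at 3.0, 5.0, 7.0, 10.0, 15.0 and 20.0 kGy, at a dose rate of 0.9 kGy h−1. Non-irradiated and irradiated samples were checked for physical and chemical changes by UV-VIS spectrophotometry at 560 nm.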

bacterial isolates [24] = assay: Broth microdilution MIC/MBC, bacterial panel; format: cell-based; conditions: pyrrole 6b versus thiophene 6a; bacteria
fungal isolates [25] = assay: Agar well-diffusion, inhibition zone, fungal panel; format: cell-based
Procedure, shortened: as §1

[26] = test system: MDR bacterial and fungal isolates; assay: Broth microdilution MIC/MBC/MFC, whole panel; format: cell-based; conditions: bactericidal/fungicidal if MBC or MFC not greater than four times the MIC
fungal isolates [27] = assay: Broth microdilution MIC/MFC, fungal panel; format: cell-based
E. coli Kam3-AcrB = assay: Ethidium bromide; format: cell-based; conditions: phosphonates 0.06 to 2 μg mL^−1; PaβN 20 μg mL^−1
Procedure, shortened: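 E. coli Kam3-AcrB (pSYC plasmid encoding AcrB) was grown to mid-log phase in TS broth and pelleted at 5000×g for 5 min at 4 °C. Cells were washed twice in PBS pH 7.4 and adjusted to OD600 ≈0.5. Cells were treated with phosphonates (0.06–2 μg mL−1) or 0.1% DMSO for 12 h, then combined with EtBr, 25 mM glucose (final) and PaβN 20 μg mL−1. Fluorescence was read over 38 min, […], as RFU.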

[28] = 10 μM (DMSO), mean of three ± SEM

SMILES: CN(C)c1ccc(C(Nc2nc3c(-c4ccc([N+](=O)[O-])cc4)nn(-c4ccccc4)c3s2)P(=O)(Oc2ccccc2)Oc2ccccc2)cc1 (stereo not drawn) [Compound 5b, Diphenyl((4-(dimethylamino)phenyl)((3-(4-nitrophenyl)-1-phenyl-1H-pyrazolo[4,3-d]thiazol-5-yl)amino)methyl)phosphonate]
- Average diameter of inhibition zone (ZI) (E. faecalis KA247 [1]; [28]): 23 ± 0.88 mm
- Average diameter of inhibition zone (ZI) (S. aureus KA112 [2]; [28]): 24 ± 0.03 mm
- Average diameter of inhibition zone (ZI) (E. coli KA780 [3]; [28]): 25 ± 0.00 mm
- Average diameter of inhibition zone (ZI) (P. mirabilis KA320 [4]; [28]): 23 ± 0.78 mm
- Average diameter of inhibition zone (ZI) (C. albicans KA205 [5]; [28]): 22 ± 0.22 mm
- Average diameter of inhibition zone (ZI) (C. tropicalis KA205 [6]; [28]): 21 ± 0.32 mm
- MIC (E. faecalis KA247 [7]): 0.125 µg/mL (≈ 0.178 µM)
- MIC (S. aureus KA112 [8]): 0.06 µg/mL (≈ 0.0854 µM)
- MBC (S. aureus KA112 [8]): 1 µg/mL (≈ 1.42 µM)
- MIC (E. coli KA780 [9]): 0.06 µg/mL (≈ 0.0854 µM)
- MBC (E. coli KA780 [9]): 0.5 µg/mL (≈ 0.712 µM)
- MIC (P. mirabilis KA320 [10]): 0.25 µg/mL (≈ 0.356 µM)
- MBC (P. mirabilis KA320 [10]): 0.5 µg/mL (≈ 0.712 µM)
- MIC (C. albicans KA205 [11]): 0.125 µg/mL (≈ 0.178 µM)
- MFC (C. albicans KA205 [11]): 1 µg/mL (≈ 1.42 µM)
- MIC (C. tropicalis KA205 [12]): 0.5 µg/mL (≈ 0.712 µM)
- MFC (C. tropicalis KA205 [12]): 0.5 µg/mL (≈ 0.712 µM)
- combination effect (E. faecalis KA247 [13]): S (FICI ≤ 0.5 (synergism))
- Fractional inhibitory concentration index (ΣFICI) (E. faecalis KA247 [13]; combination with fosfomycin): 0.5
- combination effect (S. aureus KA112 [14]): S (FICI ≤ 0.5 (synergism))
- Fractional inhibitory concentration index (ΣFICI) (S. aureus KA112 [14]; combination with fosfomycin): 0.5
- combination effect (E. coli KA780 [15]): S (FICI ≤ 0.5 (synergism))
- Fractional inhibitory concentration index (ΣFICI) (E. coli KA780 [15]; combination with fosfomycin): 0.25
- combination effect (P. mirabilis KA320 [16]): S (FICI ≤ 0.5 (synergism))
- Fractional inhibitory concentration index (ΣFICI) (P. mirabilis KA320 [16]; combination with fosfomycin): 0.25
- combination effect (C. albicans KA205 [17]): P (0.5 < FICI > 1 (partial synergism))
- Fractional inhibitory concentration index (ΣFICI) (C. albicans KA205 [17]; combination with fluconazole): 0.75
- combination effect (C. tropicalis KA205 [18]): P (0.5 < FICI > 1 (partial synergism))
- Fractional inhibitory concentration index (ΣFICI) (C. tropicalis KA205 [18]; combination with fluconazole): 0.75
- microbial reduction relative to the initial inoculum (MDR microbial isolates): ≥ 3 log10
- time of maximum killing rate (bacterial isolates [19]): 8 h
- time of maximum killing rate / maximum reduction in cell counts (fungal isolates [20]): 18 h
- effect on outer membrane (SEM image) [21]: perturbation in the membrane and distinct ruptures of the OM integrity
- IC50 [22]: > 100 µM
- IC50 (E. coli MurA enzyme; IC50, preincubation 0 min): 45 µM
- IC50 (E. coli MurA enzyme; IC50, preincubation 10 min): 4.5 µM
- RA (residual activity) (E. coli MurA enzyme; at 100 μM, preincubation 10 min): 4 ± 0.55%
- remaining activity at 100 µM (E. coli MurA enzyme; read-out: RA (residual activity), at 100 μM, preincubation 10 min): 7%
- physical changes (odor, color, clarity, solubility, and form) after irradiation [23]: no changes occurred
- stability of the chemical structure after irradiation ([23]; UV-VIS spectrophotometer): confirmed the stability of the chemical structure

SMILES: O=[N+]([O-])c1ccc(-c2nn(-c3ccccc3)c3sc(NC(c4ccc[nH]4)P(=O)(Oc4ccccc4)Oc4ccccc4)nc23)cc1 (stereo not drawn) [Compound 6b, Diphenyl(((3-(4-nitrophenyl)-1-phenyl-1H-pyrazolo[4,3-d]thiazol-5-yl)amino)(1H-pyrrol-2-yl)methyl)phosphonate]
- zone of inhibition at 10 µM (E. faecalis KA247 [1]; Enterococcus faecalis, KA247, read-out: Average diameter of inhibition zone (ZI)): 22 ± 0.55 mm
- zone of inhibition at 10 µM (S. aureus KA112 [2]; Staphylococcus aureus, KA112, read-out: Average diameter of inhibition zone (ZI)): 23 ± 0.77 mm
- zone of inhibition at 10 µM (E. coli KA780 [3]; Escherichia coli, KA780, read-out: Average diameter of inhibition zone (ZI)): 24 ± 0.86 mm
- zone of inhibition at 10 µM (P. mirabilis KA320 [4]; Proteus mirabilis, KA320, read-out: Average diameter of inhibition zone (ZI)): 22 ± 0.12 mm
- zone of inhibition at 10 µM (C. albicans KA205 [5]): 21 ± 0.91 mm
- zone of inhibition at 10 µM (C. tropicalis KA205 [6]): 21 ± 0.7 mm
- MIC (E. faecalis KA247 [7]): 0.25 µg/mL (≈ 0.385 µM)
- MIC (S. aureus KA112 [8]): 0.125 µg/mL (≈ 0.193 µM)
- MBC (S. aureus KA112 [8]): 0.5 µg/mL (≈ 0.771 µM)
- MIC (E. coli KA780 [9]): 0.125 µg/mL (≈ 0.193 µM)
- MBC (E. coli KA780 [9]): 0.5 µg/mL (≈ 0.771 µM)
- MIC (P. mirabilis KA320 [10]): 0.25 µg/mL (≈ 0.385 µM)
- MBC (P. mirabilis KA320 [10]): 1 µg/mL (≈ 1.54 µM)
- MIC (C. albicans KA205 [11]): 0.25 µg/mL (≈ 0.385 µM)
- MFC (C. albicans KA205 [11]): 1 µg/mL (≈ 1.54 µM)
- MIC (C. tropicalis KA205 [12]): 0.5 µg/mL (≈ 0.771 µM)
- MFC (C. tropicalis KA205 [12]): 1 µg/mL (≈ 1.54 µM)
- higher activity by MIC (bacterial isolates [24]): ~8 folds

SMILES: OC(Cn1cncn1)(Cn1cncn1)c1ccc(F)cc1F [FCA, fluconazole, reference compound]
- zone of inhibition at 10 µM (C. albicans KA205 [5]): 17 ± 0.99 mm
- zone of inhibition at 10 µM (C. tropicalis KA205 [6]): 17 ± 0.15 mm
- zone of inhibition at 10 µM (fungal isolates [25]): 17 mm
- MIC (C. albicans KA205 [11]): 2 µg/mL (≈ 6.53 µM)
- MFC (C. albicans KA205 [11]): 1 µg/mL (≈ 3.27 µM)
- MIC (C. tropicalis KA205 [12]): 4 µg/mL (≈ 13.1 µM)
- MFC (C. tropicalis KA205 [12]): 0.5 µg/mL (≈ 1.63 µM)
- bactericidal/fungicidal effect [26]: bactericidal and fungicidal activities
- MFC (fungal isolates [27]): 2 µg/mL (≈ 6.53 µM)
- time of maximum killing rate / maximum reduction in cell counts (fungal isolates [20]): 48 h

SMILES: NC(N)=NCCC[C@H](NC(=O)[C@@H](N)Cc1ccccc1)C(=O)Nc1ccc2ccccc2c1 [PAβN] (H-Phe-Arg-βNA)
- EtBr accumulation (E. coli Kam3-AcrB): increases the accumulation of EtBr
